Experimental data: ChEMBL document CHEMBL1138434 (J Nat Prod, 2003)
≈ marks a conversion by molar mass, not a printed value. Calls of active or inactive are those of the source. The calls are words filed in the database; no cut-off is given here.

What was measured:
Saccharomyces cerevisiae [1] = assay: Antifungal activity against Saccharomyces cerevisiae DSY 415 expressing Candida albicans CDR1 after 40 to 48 hrs by serial dilution method; type: functional, organism-based
Summary of the method: (§1)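 S. cerevisiae strains carrying C. albicans efflux pumps, grown 1-2 days from frozen stocks on YNB-URA/TRYP selection agar at 30 °C. Modified NCCLS broth microdilution: serial dilutions in 0.9% saline (compounds dissolved in DMSO), inoculum 1.0 × 10^4 CFU/mL in YPD. Incubated 30 °C for 40-48 h and read at 630 nm before and after. IC50 = 50% growth inhibition; MIC = lowest concentration with no detectable growth.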

Saccharomyces cerevisiae [2] = assay: Antifungal activity against Saccharomyces cerevisiae DSY 416 expressing Candida albicans MDR1 after 40 to 48 hrs by serial dilution method; type: functional, organism-based; settings: for MIC: DSY 416; for IC50: DSY 416, MDR1
Summary of the method: (§2)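 S. cerevisiae strains (null pump DSY 390, or carrying C. albicans CDR1, MDR1, CDR2, FLU1 pumps) were grown from −80 °C glycerol stocks on YNB-URA/TRYP selection agar at 30 °C. The modified NCCLS broth microdilution used compound serially diluted in 0.9% saline from DMSO, with YPD inoculum at 1.0 × 10^4 CFU/mL final. Plates were read at OD630 before and after 40-48 h at 30 °C. IC50 = 50% growth inhibition; MIC = no detectable growth.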

Saccharomyces cerevisiae [3] = assay: Antifungal activity against Saccharomyces cerevisiae DSY 426 expressing Candida albicans FLU1 after 40 to 48 hrs by serial dilution method; type: functional, organism-based; summary of the method: as §1
Saccharomyces cerevisiae [4] = assay: Antifungal activity against Saccharomyces cerevisiae DSY 417 expressing Candida albicans CDR2 after 40 to 48 hrs by serial dilution method; type: functional, organism-based; summary of the method: as §2
Saccharomyces cerevisiae [5] = assay: Antifungal activity against Saccharomyces cerevisiae DSY 390 after 40 to 48 hrs by serial dilution method; type: functional, organism-based; summary of the method: as §2
Saccharomyces cerevisiae [6] = assay: Potentiation of fluconazole-induced antifungal activity against Saccharomyces cerevisiae DSY 426 expressing Candida albicans FLU1 assessed as fractional inhibitory concentration at 3.1 uM after 40 to 48 hrs by checkerboard assay; type: functional
Summary of the method: (§3)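 This was a checkerboard in a modified NCCLS microdilution: fluconazole and second agent were each serially diluted in saline and combined in all concentration pairs. Pump-expressing or null S. cerevisiae inoculum was 1.0 × 10^4 CFU/mL in YPD, with OD630 read before and after 40-48 h at 30 °C. FIC used IC50 as endpoint. FLU levels for FIC were 0.5 µM (null), 50 µM (CDR1, MDR1), 1.56 µM (CDR2) and 3.13 µM (FLU1).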

Saccharomyces cerevisiae [7] = assay: Potentiation of fluconazole-induced antifungal activity against Saccharomyces cerevisiae DSY 390 assessed as fractional inhibitory concentration at 3.1 uM after 40 to 48 hrs by checkerboard assay; type: functional; summary of the method: as §3
Saccharomyces cerevisiae [8] = assay: Potentiation of fluconazole-induced antifungal activity against Saccharomyces cerevisiae DSY 415 expressing Candida albicans CDR1 assessed as fractional inhibitory concentration at 3.1 uM after 40 to 48 hrs by checkerboard assay; type: functional; summary of the method: as §3
Saccharomyces cerevisiae [9] = assay: Potentiation of fluconazole-induced antifungal activity against Saccharomyces cerevisiae DSY 417 expressing Candida albicans CDR2 assessed as fractional inhibitory concentration at 3.1 uM after 40 to 48 hrs by checkerboard assay; type: functional; summary of the method: as §3
Saccharomyces cerevisiae [10] = assay: Potentiation of fluconazole-induced antifungal activity against Saccharomyces cerevisiae DSY 416 expressing Candida albicans MDR1 assessed as fractional inhibitory concentration at 3.1 uM after 40 to 48 hrs by checkerboard assay; type: functional; summary of the method: as §3
Saccharomyces cerevisiae [11] = assay: Potentiation of fluconazole-induced antifungal activity against Saccharomyces cerevisiae DSY 417 expressing Candida albicans CDR2 assessed as fractional inhibitory concentration at 3.8 uM after 40 to 48 hrs by checkerboard assay; type: functional
Summary of the method: (§4)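 Checkerboard in 96-well format: FLU serially diluted along one axis and partner agent along the other, covering all combinations. S. cerevisiae pump strains or null strain at 1.0 × 10^4 CFU/mL in YPD, 30 °C for 40-48 h, growth read at 630 nm. FIC uses IC50 endpoint; FLU at 0.5 µM (null pump), 50 µM (CDR1, MDR1), 1.56 µM (CDR2), 3.13 µM (FLU1).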

Saccharomyces cerevisiae [12] = assay: Potentiation of fluconazole-induced antifungal activity against Saccharomyces cerevisiae DSY 426 expressing Candida albicans FLU1 assessed as fractional inhibitory concentration at 3.8 uM after 40 to 48 hrs by checkerboard assay; type: functional; summary of the method: as §4
Saccharomyces cerevisiae [13] = assay: Antifungal activity against Saccharomyces cerevisiae DSY 415 expressing Candida albicans CDR1 after 40 to 48 hrs by serial dilution method in absence of fluconazole; type: functional, organism-based; summary of the method: as §1
Saccharomyces cerevisiae [14] = assay: Potentiation of fluconazole-induced antifungal activity against Saccharomyces cerevisiae DSY 415 expressing Candida albicans CDR1 assessed as fractional inhibitory concentration at 3.8 uM after 40 to 48 hrs by checkerboard assay; type: functional; summary of the method: as §4
Saccharomyces cerevisiae [15] = assay: Potentiation of fluconazole-induced antifungal activity against Saccharomyces cerevisiae DSY 390 assessed as fractional inhibitory concentration at 3.8 uM after 40 to 48 hrs by checkerboard assay; type: functional; summary of the method: as §4
T47D = assay: Cytotoxicity against human T47D cells at 10 uM after 48 hrs by neutral red staining; type: cell-based
Summary of the method: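 T47D cells in DMEM/F12 with 10% FBS and penicillin/streptomycin, plated at 30 000 cells/well. After 24 h, compound added at final 0.03-10 µM and incubated 24 and 48 h at 37 °C. Then Neutral Red 0.15 mg/mL for 2 h, lysis in 0.04 N HCl/2-propanol, A540 minus A630. Viability given as percent of control.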

Saccharomyces cerevisiae [16] = assay: Potentiation of fluconazole-induced antifungal activity against Saccharomyces cerevisiae DSY 416 expressing Candida albicans MDR1 assessed as fractional inhibitory concentration at 3.8 uM after 40 to 48 hrs by checkerboard assay; type: functional; summary of the method: as §4
Saccharomyces cerevisiae [17] = assay: Antifungal activity against Saccharomyces cerevisiae DSY 416 expressing Candida albicans MDR1 after 40 to 48 hrs by serial dilution method in presence of 33 uM fluconazole; type: functional, organism-based; settings: DSY 416, MDR1; summary of the method: as §1
Saccharomyces cerevisiae [18] = assay: Antifungal activity against Saccharomyces cerevisiae DSY 415 expressing Candida albicans CDR1 after 40 to 48 hrs by serial dilution method in presence of 33 uM fluconazole; type: functional, organism-based; summary of the method: as §1
Saccharomyces cerevisiae [19] = assay: Antifungal activity against Saccharomyces cerevisiae DSY 416 expressing Candida albicans MDR1 after 40 to 48 hrs by serial dilution method in absence of fluconazole; type: functional, organism-based; settings: DSY 416, MDR1; summary of the method: as §1
[20] = biological target: T1, Multidrug resistance protein 1 (Candida albicans (strain SC5314 / ATCC MYA-2876) (Yeast)) (UniProt Q5ABU7); assay: Inhibition of Candida albicans MDR1-mediated fluconazole resistance in Saccharomyces cerevisiae DSY 416 up to 90 uM
T1 sequence (whole entry): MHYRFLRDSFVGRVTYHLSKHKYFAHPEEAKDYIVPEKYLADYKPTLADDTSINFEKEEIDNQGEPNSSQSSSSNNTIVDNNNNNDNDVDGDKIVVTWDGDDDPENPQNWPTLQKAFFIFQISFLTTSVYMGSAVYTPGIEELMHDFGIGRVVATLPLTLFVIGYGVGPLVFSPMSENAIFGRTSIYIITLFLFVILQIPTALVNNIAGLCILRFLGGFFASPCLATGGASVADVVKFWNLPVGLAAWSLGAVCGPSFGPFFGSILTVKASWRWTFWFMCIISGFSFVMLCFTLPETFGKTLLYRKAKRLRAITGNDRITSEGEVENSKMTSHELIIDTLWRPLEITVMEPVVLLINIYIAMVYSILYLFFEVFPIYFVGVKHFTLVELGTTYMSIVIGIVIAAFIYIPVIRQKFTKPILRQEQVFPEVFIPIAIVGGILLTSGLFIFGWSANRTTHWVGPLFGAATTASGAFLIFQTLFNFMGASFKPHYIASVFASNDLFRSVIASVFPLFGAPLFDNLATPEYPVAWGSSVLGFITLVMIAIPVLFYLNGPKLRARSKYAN

Saccharomyces cerevisiae [21] = assay: Potentiation of fluconazole-induced antifungal activity against Saccharomyces cerevisiae DSY 415 expressing Candida albicans CDR1 assessed as fractional inhibitory concentration at 0.1 uM after 40 to 48 hrs by checkerboard assay; type: functional; summary of the method: as §4
Saccharomyces cerevisiae [22] = assay: Potentiation of fluconazole-induced antifungal activity against Saccharomyces cerevisiae DSY 390 assessed as fractional inhibitory concentration at 0.1 uM after 40 to 48 hrs by checkerboard assay; type: functional; summary of the method: as §4
Saccharomyces cerevisiae [23] = assay: Potentiation of fluconazole-induced antifungal activity against Saccharomyces cerevisiae DSY 416 expressing Candida albicans MDR1 assessed as fractional inhibitory concentration at 0.1 uM after 40 to 48 hrs by checkerboard assay; type: functional; summary of the method: as §4
Saccharomyces cerevisiae [24] = assay: Potentiation of fluconazole-induced antifungal activity against Saccharomyces cerevisiae DSY 417 expressing Candida albicans CDR2 assessed as fractional inhibitory concentration at 0.1 uM after 40 to 48 hrs by checkerboard assay; type: functional; summary of the method: as §4
Saccharomyces cerevisiae [25] = assay: Potentiation of fluconazole-induced antifungal activity against Saccharomyces cerevisiae DSY 426 expressing Candida albicans FLU1 assessed as fractional inhibitory concentration at 0.1 uM after 40 to 48 hrs by checkerboard assay; type: functional; summary of the method: as §4

Row | SMILES | IC50 (Saccharomyces cerevisiae [1]) | MIC (Saccharomyces cerevisiae [1]) | MIC (Saccharomyces cerevisiae [2]) | IC50 (Saccharomyces cerevisiae [2]) | IC50 (Saccharomyces cerevisiae [3]) | MIC (Saccharomyces cerevisiae [3]) | IC50 (Saccharomyces cerevisiae [4]) | MIC (Saccharomyces cerevisiae [4]) | IC50 (Saccharomyces cerevisiae [5]) | MIC (Saccharomyces cerevisiae [5]) | other results
1 | OC(Cn1cncn1)(Cn1cncn1)c1ccc(F)cc1F [FLUCONAZOLE] | 300 µM | 400 µM (≈ 123 µg/mL) | > 400 µM | > 400 µM | 35 µM | 50 µM (≈ 15.3 µg/mL) | 15 µM | 25 µM (≈ 7.66 µg/mL) | 3.5 µM | 8 µM (≈ 2.45 µg/mL) | –
2 | CC(C)[C@@H]1OC(=O)[C@@H](Cc2ccccc2)N(C)C(=O)[C@H](C(C)C)OC(=O)[C@@H](Cc2ccccc2)N(C)C(=O)[C@H](C(C)C)OC(=O)[C@@H](Cc2ccccc2)N(C)C1=O [BEAUVERICIN] | – | – | – | – | – | – | – | – | – | – | fractional inhibitory concentration index (FICI) (Saccharomyces cerevisiae [6]): 2; fractional inhibitory concentration index (FICI) (Saccharomyces cerevisiae [7]): 2.57; fractional inhibitory concentration index (FICI) (Saccharomyces cerevisiae [8]): 0.045; fractional inhibitory concentration index (FICI) (Saccharomyces cerevisiae [9]): 1.3; fractional inhibitory concentration index (FICI) (Saccharomyces cerevisiae [10]): 2
3 | CC(=O)O[C@H]1C=C2[C@@H]3CC[C@H]([C@H](C)CCCC(C)C)[C@@]3(C)C[C@@H]3O[C@@]23[C@@]2(CO)CC[C@H](O)C[C@]12O | > 30 µM | – | – | – | – | – | – | – | – | – | fractional inhibitory concentration index (FICI) (Saccharomyces cerevisiae [11]): 1.6; fractional inhibitory concentration index (FICI) (Saccharomyces cerevisiae [12]): 1.26; IC50 (Saccharomyces cerevisiae [13]): > 104 µM; fractional inhibitory concentration index (FICI) (Saccharomyces cerevisiae [14]): 0.88; fractional inhibitory concentration index (FICI) (Saccharomyces cerevisiae [15]): 1.85; Activity (T47D): Non-toxic; fractional inhibitory concentration index (FICI) (Saccharomyces cerevisiae [16]): 0.05; IC50 (Saccharomyces cerevisiae [17]): < 4 µM; IC50 (Saccharomyces cerevisiae [18]): 31 µM; IC50 (Saccharomyces cerevisiae [19]): > 104 µM
4 | CC(=O)OC[C@]12CC[C@H](OC(C)=O)C[C@]1(O)[C@@H](OC(C)=O)C=C1[C@@H]3CC[C@H]([C@H](C)CCCC(C)C)[C@@]3(C)C[C@@H]3O[C@@]132 | – | – | – | – | – | – | – | – | – | – | Activity [20]: inactive
5 | C[C@@H]1[C@H](O)[C@@H](C)/C=C/C=C/C=C/C=C/C=C/C=C/C=C/[C@H](O[C@@H]2O[C@H](C)[C@@H](O)[C@H](N)[C@@H]2O)C[C@@H]2O[C@](O)(C[C@@H](O)C[C@@H](O)[C@H](O)CC[C@@H](O)C[C@@H](O)CC(=O)O[C@H]1C)C[C@H](O)[C@H]2C(=O)O [AMPHOTERICIN B] | 0.55 µM | 0.75 µM (≈ 0.693 µg/mL) | 0.75 µM (≈ 0.693 µg/mL) | 0.55 µM | 0.55 µM | 0.75 µM (≈ 0.693 µg/mL) | 0.55 µM | 0.75 µM (≈ 0.693 µg/mL) | 0.55 µM | 0.75 µM (≈ 0.693 µg/mL) | fractional inhibitory concentration index (FICI) (Saccharomyces cerevisiae [21]): 0.89; fractional inhibitory concentration index (FICI) (Saccharomyces cerevisiae [22]): 1.85; fractional inhibitory concentration index (FICI) (Saccharomyces cerevisiae [23]): 1.42; fractional inhibitory concentration index (FICI) (Saccharomyces cerevisiae [24]): 1.58; fractional inhibitory concentration index (FICI) (Saccharomyces cerevisiae [25]): 0.97
